Data as given in ChEMBL document CHEMBL4680236, “Design, synthesis and structure-activity relationships of novel 15-membered macrolides: Quinolone/quinoline-containing sidechains tethered to the C-6 position of azithromycin acylides” (Eur J Med Chem, 2020).
Converted amounts (≈) assume the structure as drawn.

Assays:
Type in all cases: functional
[1] = tested on: Streptococcus pneumoniae; assay: Antibacterial activity against Erythromycin-susceptible Streptococcus pneumoniae ATCC 49619 assessed as reduction in microbial growth
[2] = tested on: Streptococcus pneumoniae; assay: Bactericidal activity against Erythromycin-susceptible Streptococcus pneumoniae ATCC 49619
How it was run: (§1)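 Bacteria were exposed to 1- to 8-fold MIC of the sample, then transferred to fresh medium without antibacterial. After further incubation, colonies were counted. MBC was taken as the lowest concentration giving a >3 log10 reduction in colony number.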

[3] = tested on: Streptococcus pneumoniae; assay: Ratio of MBC to MIC against Erythromycin-susceptible Streptococcus pneumoniae ATCC 49619
[4] = tested on: Streptococcus pneumoniae; assay: Antibacterial activity against penicillin-susceptible Streptococcus pneumoniae PU09 harboring mef gene assessed as reduction in microbial growth
[5] = tested on: Streptococcus pneumoniae; assay: Bactericidal activity against penicillin-susceptible Streptococcus pneumoniae PU09 harboring mef gene
How it was run: (§2)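 Bacteria were exposed to 1- to 8-fold their MIC of test sample, then transferred to fresh culture medium without antibacterial compound and incubated for the required time. Colonies were then counted. MBC is the lowest concentration giving a reduction in colony number of >3 Log₁₀.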

[6] = tested on: Streptococcus pneumoniae; assay: Ratio of MBC to MIC against penicillin-susceptible Streptococcus pneumoniae PU09
[7] = tested on: Streptococcus pneumoniae; assay: Antibacterial activity against MLSB-resistant Streptococcus pneumoniae 07P390 harboring ermB gene assessed as reduction in microbial growth
[8] = tested on: Streptococcus pneumoniae; assay: Bactericidal activity against MLSB-resistant Streptococcus pneumoniae 07P390 harboring ermB gene assessed as reduction in microbial growth; how it was run: as §2
[9] = tested on: Staphylococcus aureus; assay: Antibacterial activity against MLSB/methicillin/ciprofloxacin-resistant Staphylococcus aureus PU32 harboring ermA gene assessed as reduction in microbial growth
[10] = tested on: Staphylococcus aureus; assay: Bactericidal activity against MLSB/methicillin/ciprofloxacin-resistant Staphylococcus aureus PU32 harboring ermA gene; how it was run: as §2
[11] = tested on: Staphylococcus aureus; assay: Ratio of MBC to MIC against MLSB/methicillin/ciprofloxacin-resistant Staphylococcus aureus PU32 harboring ermA gene
[12] = tested on: Staphylococcus aureus; assay: Antibacterial activity against MLSB/methicillin-resistant Staphylococcus aureus 15B196 assessed as reduction in microbial growth
[13] = tested on: Staphylococcus aureus; assay: Bactericidal activity against MLSB/methicillin-resistant Staphylococcus aureus 15B196; how it was run: as §2
[14] = tested on: Haemophilus influenzae; assay: Antibacterial activity against azithromycin-susceptible Haemophilus influenzae ATCC 49247 assessed as reduction in microbial growth
[15] = tested on: Haemophilus influenzae; assay: Bactericidal activity against azithromycin-susceptible Haemophilus influenzae ATCC 49247; how it was run: as §1
[16] = tested on: Haemophilus influenzae; assay: Ratio of MBC to MIC against azithromycin-susceptible Haemophilus influenzae ATCC 49247
[17] = tested on: Streptococcus pyogenes; assay: Antibacterial activity against MLSB-resistant Streptococcus pyogenes 12-206 harboring ermA gene assessed as reduction in microbial growth
[18] = tested on: Streptococcus pyogenes; assay: Bactericidal activity against MLSB-resistant Streptococcus pyogenes 12-206 harboring ermA gene; how it was run: as §2
[19] = tested on: Streptococcus pyogenes; assay: Ratio of MBC to MIC against MLSB-resistant Streptococcus pyogenes 12-206 harboring ermA gene
[20] = tested on: Staphylococcus aureus; assay: Antibacterial activity against MLSB/methicillin/ciprofloxacin-resistant Staphylococcus aureus PU32 harboring ermA gene assessed as reduction in microbial growth relative to ciprofloxacin
[21] = tested on: Staphylococcus aureus; assay: Antibacterial activity against MLSB/methicillin-resistant Staphylococcus aureus 15B196 assessed as reduction in microbial growth relative to ciprofloxacin
[22] = tested on: Haemophilus influenzae; assay: Antibacterial activity against azithromycin-susceptible Haemophilus influenzae ATCC 49247 assessed as reduction in microbial growth relative to ciprofloxacin
[23] = tested on: Streptococcus pneumoniae; assay: Ratio of MBC to MIC against MLSB-resistant Streptococcus pneumoniae 07P390 harboring ermB
[24] = tested on: Staphylococcus aureus; assay: Ratio of MBC to MIC against MLSB/methicillin-resistant Staphylococcus aureus 15B196

Row | Compound | MIC [1] [µg/mL] | MBC [2] [µg/mL] | Ratio [3] | MIC [4] [µg/mL] | MBC [5] [µg/mL] | Ratio [6] | MIC [7] [µg/mL] | MBC [8] [µg/mL] | MIC [9] [µg/mL] | MBC [10] [µg/mL] | Ratio [11] | MIC [12] [µg/mL] | MBC [13] [µg/mL] | MIC [14] [µg/mL] | MBC [15] [µg/mL] | Ratio [16] | MIC [17] [µg/mL] | MBC [18] [µg/mL] | Ratio [19] | Ratio [23] | further results
1 | CC[C@H]1OC(=O)[C@H](C)[C@@H](OC(=O)Cc2ccccn2)[C@H](C)[C@@H](O[C@@H]2O[C@H](C)C[C@H](N(C)C)[C@H]2O)[C@](C)(OC(=O)CCNCCC#Cc2ccc3ncccc3c2)C[C@@H](C)CN(C)[C@H](C)[C@@H](O)[C@]1(C)O | 0.03 | 0.03 (≈ 0.0312 µM) | 1 | 0.5 | 1 (≈ 1.04 µM) | 2 | 32 | 64 | 4 | > 32 | >8 | > 256 | > 256 | 4 | 8 (≈ 8.33 µM) | 2 | 2 | > 16 | >8 | – | fold change (FC) [20]: 0.0054; fold change (FC) [21]: >44; fold change (FC) [22]: 344
2 | CC[C@H]1OC(=O)[C@H](C)[C@@H](OC(=O)Cc2ccccn2)[C@H](C)[C@@H](O[C@@H]2O[C@H](C)C[C@H](N(C)C)[C@H]2O)[C@](C)(OC(=O)CCNCC/C=C/c2cnc3ccccc3c2)C[C@@H](C)CN(C)[C@H](C)[C@@H](O)[C@]1(C)O | 0.125 | 0.125 (≈ 0.13 µM) | 1 | 1 | 1 (≈ 1.04 µM) | 1 | 4 | > 32 | 2 | 8 (≈ 8.31 µM) | 4 | 64 | > 256 | 8 | 16 (≈ 16.6 µM) | 2 | – | – | – | >8 | Ratio [24]: >4
3 | CC[C@H]1OC(=O)[C@H](C)[C@@H](O[C@H]2C[C@@](C)(OC)[C@@H](O)[C@H](C)O2)[C@H](C)[C@@H](O[C@@H]2O[C@H](C)C[C@H](N(C)C)[C@H]2O)[C@](C)(OC)C[C@@H](C)C(=O)[C@H](C)[C@@H](O)[C@]1(C)O [CLARITHROMYCIN] | – | – | – | 8 | – | – | > 256 | – | 64 | – | – | ≥ 16 | – | 16 | – | – | > 256 | – | – | – | fold change (FC) [20]: 0.11; fold change (FC) [21]: >57; fold change (FC) [22]: 1768
4 | CC[C@H]1OC(=O)[C@H](C)[C@@H](OC(=O)Cc2ccccn2)[C@H](C)[C@@H](O[C@@H]2O[C@H](C)C[C@H](N(C)C)[C@H]2O)[C@](C)(OC(=O)CCNCCC#Cc2ccc3c(c2)c(=O)c(C(=O)O)cn3C2CC2)C[C@@H](C)CN(C)[C@H](C)[C@@H](O)[C@]1(C)O | 0.25 | 0.5 (≈ 0.472 µM) | 2 | 2 | 4 (≈ 3.77 µM) | 2 | 64 | 256 | 128 | > 256 | – | > 256 | > 256 | 32 | 64 (≈ 60.4 µM) | 2 | 16 | 128 (≈ 121 µM) | 8 | 4 | –
5 | CC[C@H]1OC(=O)[C@H](C)C(=O)[C@H](C)[C@@H](O[C@@H]2O[C@H](C)C[C@H](N(C)C)[C@H]2O)[C@](C)(OC)C[C@@H](C)C(=O)[C@H](C)[C@H]2N(CCCCn3cnc(-c4cccnc4)c3)C(=O)O[C@]12C [TELITHROMYCIN] | ≤ 0.008 | ≤ 0.008 | – | 0.25 | 0.5 (≈ 0.616 µM) | 2 | 0.016 | > 0.125 | 2 | – | – | 4 | – | 4 | – | – | 0.25 | – | – | >8 | fold change (FC) [20]: 0.0032; fold change (FC) [21]: >52; fold change (FC) [22]: 407
6 | CC[C@H]1OC(=O)[C@H](C)[C@@H](OC(=O)Cc2ccccn2)[C@H](C)[C@@H](O[C@@H]2O[C@H](C)C[C@H](N(C)C)[C@H]2O)[C@](C)(OC(=O)CCNCCCCc2cnc3ccccc3c2)C[C@@H](C)CN(C)[C@H](C)[C@@H](O)[C@]1(C)O | 0.25 | 0.5 (≈ 0.519 µM) | 2 | 4 | 4 (≈ 4.15 µM) | 1 | 8 | 32 | 4 | 16 (≈ 16.6 µM) | 4 | 256 | > 256 | 16 | 32 (≈ 33.2 µM) | 2 | – | – | – | 4 | –
7 | CC[C@H]1OC(=O)[C@H](C)[C@@H](OC(=O)Cc2cccnc2)[C@H](C)[C@@H](O[C@@H]2O[C@H](C)C[C@H](N(C)C)[C@H]2O)[C@](C)(OC(=O)CCNCCC#Cc2ccc3c(c2)c(=O)c(C(=O)O)cn3C2CC2)C[C@@H](C)CN(C)[C@H](C)[C@H]2OC(=O)O[C@@]21C | 2 | 8 (≈ 7.36 µM) | 4 | 4 | 16 (≈ 14.7 µM) | 4 | 64 | 128 | 128 | > 256 | – | 256 | > 256 | 32 | 64 (≈ 58.9 µM) | 2 | 64 | 64 (≈ 58.9 µM) | 1 | 2 | –
